Measured values reported in ChEMBL document CHEMBL3244345, “Cytostatic quinones. 3. Synthesis of benzotriazolequinones by a new oxidation with m-chloroperbenzoic acid. Biochemical studies” (1978).
Values after ≈ are worked out from the molar mass of the structure shown. Active and inactive are the calls of the source. No cut-off for these calls is given here.

Key:
HeLa = assay: Cytostatic activity against human HeLa cells assessed as growth inhibition after 72 hrs by colorimetric method; type: functional; details: read-out: ED50 (the source's name)
Procedure, shortened: (§1)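 HeLa or KB cells at 10⁵ cells/mL in Minimal Medium Eagle with 10% fetal calf serum were incubated at 37 °C in Leighton tubes. After the cells attached (2-3 h), compound was added in sterile saline with 0.05% Tween 80, making up 10% of the final volume. After 72 h at 37 °C, growth was read as cell protein (Oyama–Eagle colorimetric method). 6-Mercaptopurine was the positive control. ED₅₀ was derived.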

KB = assay: Cytostatic activity against human KB cells assessed as growth inhibition after 72 hrs by colorimetric method; type: functional; details: read-out: ED50 (the source's name); procedure, shortened: as §1
Ehrlich [1] = assay: Inhibition of DNA synthesis in mouse Ehrlich ascite carcinoma cells assessed as incorporation of [3H]thymidine after 1.5 hrs by liquid scintillation spectrophotometer; type: functional, cell-based
Procedure, shortened: (§2)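 Ehrlich ascites cells were taken from mice bearing 7-day nonbloody tumors, washed in saline, and resuspended at 5×10⁵ cells/mL in Eagle Spinner medium with 10% fetal calf serum. They were stirred 1.5 h at 37 °C with compound and one labelled precursor: [¹⁴C]glucose 0.2 μCi, [³H]thymidine 0.1 μCi, [³H]uridine 0.5 μCi, or [³H]proline. Then 1 mL samples were diluted in cold saline and pelleted.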

Ehrlich [2] = assay: Inhibition of RNA synthesis in mouse Ehrlich ascite carcinoma cells assessed as incorporation of [3H]uridine after 1.5 hrs by liquid scintillation spectrophotometer; type: functional, cell-based; procedure, shortened: as §2
Ehrlich [3] = assay: Inhibition of protein synthesis in mouse Ehrlich ascite carcinoma cells assessed as incorporation of [3H]proline after 1.5 hrs by liquid scintillation spectrophotometer; type: functional, cell-based; procedure, shortened: as §2
Ehrlich [4] = assay: Inhibition of [3H]glucose uptake in mouse Ehrlich ascite carcinoma cells after 1.5 hrs by liquid scintillation spectrophotometer; type: functional, cell-based; details: in the assay text read “[14C]glucose” for “[3H]glucose”; procedure, shortened: as §2
Ehrlich [5] = assay: Irreversible inhibition of DNA synthesis in mouse Ehrlich ascite carcinoma cells assessed as incorporation of [3H]thymidine at 10 ug/ml after 1.5 hrs by liquid scintillation spectrophotometer; type: functional, cell-based
Procedure, shortened: (§3)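 For reversibility, Ehrlich ascites cells were preincubated 1.5 h at 37 °C with or without 10 μg/mL quinone. They were washed in saline at room temperature and resuspended in fresh Eagle Spinner medium. They were then incubated at 37 °C with radiolabelled glucose, thymidine, uridine or proline at the same amounts as the direct assay. Samples were taken over time to follow incorporation.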

Ehrlich [6] = assay: Irreversible inhibition of RNA synthesis in mouse Ehrlich ascite carcinoma cells assessed as incorporation of [3H]uridine at 10 ug/ml after 1.5 hrs by liquid scintillation spectrophotometer; type: functional, cell-based; procedure, shortened: as §3
Ehrlich [7] = assay: Irreversible inhibition of protein synthesis in mouse Ehrlich ascite carcinoma cells assessed as incorporation of [3H]proline at 10 ug/ml after 1.5 hrs by liquid scintillation spectrophotometer; type: functional, cell-based; procedure, shortened: as §3
Ehrlich [8] = assay: Irreversible inhibition of [3H]glucose uptake in mouse Ehrlich ascite carcinoma cells at 10 ug/ml after 1.5 hrs by liquid scintillation spectrophotometer; type: functional, cell-based; details: in the assay text read “[14C]glucose” for “[3H]glucose”; procedure, shortened: as §3

Compound | EC50 (HeLa) | EC50 (KB) | inhibition (Ehrlich [1]) | inhibition (Ehrlich [2]) | inhibition (Ehrlich [3]) | inhibition (Ehrlich [4]) | inhibition (Ehrlich [5]) | inhibition (Ehrlich [6]) | inhibition (Ehrlich [7]) | inhibition (Ehrlich [8])
CC1=C(C)C(=O)c2nn(Cc3ccccc3)nc2C1=O | 0.8 µg/mL (≈ 2.99 µM) | 3.5 µg/mL (≈ 13.1 µM) | Active | Active | Active | Active |  |  |  | 
COC(=O)C(C)n1nc2c(n1)C(=O)C(C)=C(C)C2=O (stereo not given) | 0.9 µg/mL (≈ 3.42 µM) | 3.5 µg/mL (≈ 13.3 µM) | Active | Active | Active | Active |  |  |  | 
Cc1cc2c(cc1C)[n+]([O-])nn2Cc1ccccc1 | > 100 µg/mL | > 100 µg/mL |  |  |  |  |  |  |  | 
CC1=CC(=O)c2nn(C)nc2C1=O | 0.3 µg/mL (≈ 1.69 µM) | 2.5 µg/mL (≈ 14.1 µM) | Active | Active | Active | Active |  |  |  | 
COC(=O)Cn1nc2c(n1)C(=O)C(C)=C(C)C2=O | 1 µg/mL (≈ 4.01 µM) | 4 µg/mL (≈ 16 µM) | Active | Active | Active | Active |  |  |  | 
CC1=C(C)C(=O)c2nn(C)nc2C1=O | 0.5 µg/mL (≈ 2.62 µM) | 3 µg/mL (≈ 15.7 µM) | Active | Active | Active | Active |  |  |  | 
COC(=O)Cn1nc2c(n1)C(=O)C(C)=CC2=O | 0.5 µg/mL (≈ 2.13 µM) | 1.5 µg/mL (≈ 6.38 µM) | Active | Active | Active | Active | Active | Active | Active | Active
Sc1ncnc2nc[nH]c12 [MERCAPTOPURINE ANHYDROUS] | 0.1 µg/mL (≈ 0.657 µM) | 0.1 µg/mL (≈ 0.657 µM) |  |  |  |  |  |  |  | 

Further lines, with some results ahead:

EC50 (HeLa) | EC50 (KB) | Compound | inhibition (Ehrlich [1]) | inhibition (Ehrlich [2]) | inhibition (Ehrlich [3]) | inhibition (Ehrlich [4]) | inhibition (Ehrlich [5]) | inhibition (Ehrlich [6]) | inhibition (Ehrlich [7]) | inhibition (Ehrlich [8])
> 100 µg/mL | > 100 µg/mL | COC(=O)C(C)n1n[n+]([O-])c2cc(C)c(C)cc21 (stereo not given) |  |  |  |  |  |  |  | 
> 100 µg/mL | > 100 µg/mL | COC(=O)Cn1n[n+]([O-])c2cc(C)c(C)cc21 |  |  |  |  |  |  |  | 
> 100 µg/mL | > 100 µg/mL | Cc1cc2c(cc1C)[n+]([O-])nn2C |  |  |  |  |  |  |  | 
